Assays:
Platelet [1] = experiment: Inhibition of collagen-induced platelet aggregation in rabbit platelet-rich plasma at 100 ug/mL after 3 mins by turbidimetric method; format: functional, Oryctolagus cuniculus; set-up: scale not given: the % may be the effect or the level left
In short: (§1)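 Preincubated with test agent or 0.5% DMSO (final, control) at 37° for 3 min, then ADP (20 μM), arachidonic acid (100 μM), collagen (10 μg/ml) or PAF (2 ng/ml) added. Stirred at 1200 rpm, turbidimetric aggregometry. Percent aggregation as mean ± SEM.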

Platelet [2] = experiment: Inhibition of arachidonic acid-induced platelet aggregation in rabbit platelet-rich plasma at 100 ug/mL after 3 mins by turbidimetric method; format: functional, Oryctolagus cuniculus; set-up: scale not given: the % may be the effect or the level left; in short: as §1
Platelet [3] = experiment: Inhibition of platelet activity factor-induced platelet aggregation in rabbit platelet-rich plasma at 100 ug/mL after 3 mins by turbidimetric method; format: functional, Oryctolagus cuniculus; set-up: scale not given: the % may be the effect or the level left; in short: as §1
Aorta [4] = experiment: Inhibition of norepinephrine-induced Wistar rat thoracic aorta tonic contraction at 100 ug/mL after 15 mins; format: functional
In short: (§2)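 Wistar rat thoracic aorta rings, about 5 mm, in Krebs solution at 37° gassed with 95% O2/5% CO2, under 1 g tension, equilibrated 90 min. Preincubated 15 min with compound or 0.1% DMSO (control), then stimulated with high K+ (80 mM) plus Ca2+ (1.9 mM) or norepinephrine 3 μM (phasic and tonic phases). Expressed as % of control contraction, mean ± SE, n = 3.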

Aorta [5] = experiment: Inhibition of norepinephrine-induced Wistar rat thoracic aorta phasic contraction at 100 ug/mL after 15 mins; format: functional; in short: as §2
Aorta [6] = experiment: Inhibition of K(+)/Ca(2+)-induced Wistar rat thoracic aorta contraction at 100 ug/mL after 15 mins; format: functional; in short: as §2
Platelet [7] = experiment: Inhibition of ADP-induced platelet aggregation in rabbit platelet-rich plasma at 50 ug/mL after 3 mins by turbidimetric method; format: functional, Oryctolagus cuniculus; set-up: scale not given: the % may be the effect or the level left
In short: (§3)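 Washed rabbit platelets from EDTA-anticoagulated platelet-rich plasma, 4.5 × 10^8/ml in Tyrode's solution with 0.35% BSA. Preincubated with test agent or 0.5% DMSO (final, control) at 37° for 3 min, then ADP (20 μM), arachidonic acid (100 μM), collagen (10 μg/ml) or PAF (2 ng/ml) added. Stirred at 1200 rpm, turbidimetric aggregometry. Percent aggregation as mean ± SEM.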

Platelet [8] = experiment: Inhibition of arachidonic acid-induced platelet aggregation in rabbit platelet-rich plasma at 50 ug/mL after 3 mins by turbidimetric method; format: functional, Oryctolagus cuniculus; set-up: scale not given: the % may be the effect or the level left
In short: (§4)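 Washed rabbit platelets from EDTA-anticoagulated platelet-rich plasma, 4.5 × 10^8/ml in Tyrode's solution with 0.35% BSA. Preincubated with compound or 0.5% DMSO (final) at 37° for 3 min, stirred at 1200 rpm. Arachidonic acid (100 µM) or collagen (10 µg/ml) then added. Turbidimetric read-out on a Lumi-aggregometer gives % aggregation as mean ± SEM.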

Platelet [9] = experiment: Inhibition of platelet activity factor-induced platelet aggregation in rabbit platelet-rich plasma at 50 ug/mL after 3 mins by turbidimetric method; format: functional, Oryctolagus cuniculus; set-up: scale not given: the % may be the effect or the level left; in short: as §3
Platelet [10] = experiment: Inhibition of collagen-induced platelet aggregation in rabbit platelet-rich plasma at 50 ug/mL after 3 mins by turbidimetric method; format: functional, Oryctolagus cuniculus; set-up: scale not given: the % may be the effect or the level left; in short: as §4
Platelet [11] = experiment: Inhibition of ADP-induced platelet aggregation in rabbit platelet-rich plasma at 100 ug/mL after 3 mins by turbidimetric method; format: functional, Oryctolagus cuniculus; set-up: scale not given: the % may be the effect or the level left; in short: as §3
Platelet [12] = experiment: Inhibition of arachidonic acid-induced platelet aggregation in rabbit platelet-rich plasma at 25 ug/mL after 3 mins by turbidimetric method; format: functional, Oryctolagus cuniculus; set-up: scale not given: the % may be the effect or the level left; in short: as §3
Platelet [13] = experiment: Inhibition of platelet activity factor-induced platelet aggregation in rabbit platelet-rich plasma at 25 ug/mL after 3 mins by turbidimetric method; format: functional, Oryctolagus cuniculus; set-up: scale not given: the % may be the effect or the level left; in short: as §3
Platelet [14] = experiment: Inhibition of ADP-induced platelet aggregation in rabbit platelet-rich plasma at 25 ug/mL after 3 mins by turbidimetric method; format: functional, Oryctolagus cuniculus; set-up: scale not given: the % may be the effect or the level left; in short: as §3
Platelet [15] = experiment: Inhibition of collagen-induced platelet aggregation in rabbit platelet-rich plasma at 25 ug/mL after 3 mins by turbidimetric method; format: functional, Oryctolagus cuniculus; set-up: scale not given: the % may be the effect or the level left; in short: as §3
Aorta [16] = experiment: Inhibition of norepinephrine-induced Wistar rat thoracic aorta tonic contraction at 20 ug/mL after 15 mins; format: functional; set-up: scale not given: the % may be the effect or the level left
In short: (§5)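 Thoracic aorta rings (~5 mm) from Wistar rats of either sex (250–300 g) held in Krebs solution at 37° under 95% O2/5% CO2. Equilibrated 90 min at 1 g tension, then preincubated 15 min with compound or 0.1% DMSO. Contraction by norepinephrine (3 µM), phasic and tonic components, expressed as % of control contraction, mean ± SE, n = 3.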

Aorta [17] = experiment: Inhibition of norepinephrine-induced Wistar rat thoracic aorta phasic contraction at 20 ug/mL after 15 mins; format: functional; set-up: scale not given: the % may be the effect or the level left; in short: as §5
Aorta [18] = experiment: Inhibition of norepinephrine-induced Wistar rat thoracic aorta phasic contraction at 50 ug/mL after 15 mins; format: functional; set-up: scale not given: the % may be the effect or the level left; in short: as §5
Aorta [19] = experiment: Inhibition of norepinephrine-induced Wistar rat thoracic aorta tonic contraction at 50 ug/mL after 15 mins; format: functional; set-up: scale not given: the % may be the effect or the level left; in short: as §5
Aorta [20] = experiment: Inhibition of norepinephrine-induced Wistar rat thoracic aorta tonic contraction at 10 ug/mL after 15 mins; format: functional; set-up: scale not given: the % may be the effect or the level left; in short: as §5
Aorta [21] = experiment: Inhibition of norepinephrine-induced Wistar rat thoracic aorta phasic contraction at 10 ug/mL after 15 mins; format: functional; set-up: scale not given: the % may be the effect or the level left; in short: as §5
Platelet [22] = experiment: Inhibition of collagen-induced platelet aggregation in rabbit platelet-rich plasma after 3 mins by turbidimetric method; format: functional; conditions: Oryctolagus cuniculus

Row | Structure (SMILES) | Activity (Platelet [1]) | Activity (Platelet [2]) | Activity (Platelet [3]) | Activity (Platelet [11]) | other results
1 | CC(=O)Oc1cc(OC(C)=O)c2c(=O)c(OC(C)=O)c(-c3ccc(OC(C)=O)c(OC(C)=O)c3)oc2c1 | 17.4% | 2.4% | 89.2% | – | –
2 | O=c1c(O[C@@H]2O[C@H](CO[C@@H]3OC[C@H](O)[C@H](O)[C@H]3O)[C@H](O)[C@H](O)[C@H]2O)c(-c2ccc(O)c(O)c2)oc2cc(O)cc(O)c12 | – | – | – | – | Contraction (% of control) (Aorta [4]): 108.4%; Contraction as % of control (Aorta [5]): 100%; Contraction as % of control (Aorta [6]): 100%
3 | CC(=O)Oc1cc(OC(C)=O)c2c(=O)c(O[C@@H]3O[C@H](CO[C@@H]4OC[C@H](OC(C)=O)[C@H](OC(C)=O)[C@H]4OC(C)=O)[C@H](OC(C)=O)[C@H](OC(C)=O)[C@H]3OC(C)=O)c(-c3ccc(OC(C)=O)c(OC(C)=O)c3)oc2c1 | 38.5% | 78.3% | 87.7% | – | –
4 | COc1cc(OC(C)=O)c2c(=O)c(O[C@@H]3O[C@H](CO[C@@H]4O[C@@H](C)[C@H](O[C@@H]5O[C@@H](C)[C@H](OC(C)=O)[C@@H](OC(C)=O)[C@H]5OC(C)=O)[C@@H](OC(C)=O)[C@H]4OC(C)=O)[C@H](OC(C)=O)[C@H](OC(C)=O)[C@H]3OC(C)=O)c(-c3ccc(OC(C)=O)c(OC)c3)oc2c1 | 87.8% | 88.8% | 90.8% | – | –
5 | Cc1cc(O)c2c(c1)C(=O)c1cccc(O)c1C2=O [CHRYSOPHANOL] | – | – | – | – | Activity (Platelet [7]): 82.6%; Activity (Platelet [8]): 90.6%; Activity (Platelet [9]): 88.3%; Activity (Platelet [10]): 85.4%
6 | CC(=O)Oc1cc(OC(C)=O)c2c(c1)C(=O)c1cc(C)cc(OC(C)=O)c1C2=O [EMODIN TRIACETATE] | 89.6% | 82.5% | 84.5% | 72.2% | –
7 | Cc1cc(O)c2c(c1)C(=O)c1cc(O)cc(O)c1C2=O [EMODIN] | 75.7% | 33.6% | 76.4% | 65.1% | Activity (Platelet [12]): 90.2%; Activity (Platelet [8]): 64.5%; Activity (Platelet [10]): 83.3%
8 | O=c1c(O[C@@H]2O[C@H](CO)[C@H](O)[C@H](O)[C@H]2O)c(-c2ccc(O)c(O)c2)oc2cc(O)cc(O)c12 [HYPEROSIDE] | 87.3% | 92.2% | 93.8% | 71.4% | Contraction (% of control) (Aorta [4]): 98.8%; Contraction as % of control (Aorta [5]): 100%; Contraction as % of control (Aorta [6]): 120.9%
9 | COc1ccc2c(c1)c(CC(=O)O)c(C)n2C(=O)c1ccc(Cl)cc1 [INDOMETHACIN] | 72.3% | 0% | 89.4% | 69.5% | –
10 | COc1cc(OC(C)=O)c2c(c1)C(=O)c1cc(C)cc(OC(C)=O)c1C2=O [PHYSCION DIACETATE] | – | – | – | – | Activity (Platelet [12]): 90.3%; Activity (Platelet [13]): 93.9%; Activity (Platelet [14]): 76.5%; Activity (Platelet [15]): 89.4%
11 | COc1cc(O)c2c(c1)C(=O)c1cc(C)cc(O)c1C2=O [PHYSCION] | – | – | – | – | Activity (Platelet [12]): 89.6%; Activity (Platelet [13]): 80.7%; Activity (Platelet [14]): 78.9%; Activity (Platelet [15]): 86.8%
12 | O=c1c(O)c(-c2ccc(O)c(O)c2)oc2cc(O)cc(O)c12 [QUERCETIN] | – | – | – | – | Activity (Aorta [16]): 29.1%; Activity (Aorta [17]): 44.9%; Contraction (% of control) (Aorta [4]): 0%; Contraction as % of control (Aorta [5]): 27%; Activity (Aorta [18]): 15%; Activity (Aorta [19]): 0%; Activity (Aorta [20]): 101.9%; Activity (Aorta [21]): 105%; Contraction as % of control (Aorta [6]): 13.9%
13 | COc1cc(OC(C)=O)c2c(=O)c(OC(C)=O)c(-c3ccc(OC(C)=O)c(OC)c3)oc2c1 [RHAMNAZIN TRIACETATE] | 14.3% | 10% | 84.5% | – | Activity (Platelet [22]): Dose-dependent effect
14 | COc1cc(OC(C)=O)c2c(=O)c(OC(C)=O)c(-c3ccc(OC(C)=O)c(OC(C)=O)c3)oc2c1 [RHAMNETIN TETRAACETATE] | 0% | 2.6% | 0% | – | Activity (Platelet [22]): Dose-dependent effect
15 | CC(=O)Oc1cc(OC(C)=O)c2c(=O)c(OC(C)=O)c(-c3ccc(O[C@@H]4O[C@H](CO[C@@H]5O[C@@H](C)[C@H](OC(C)=O)[C@@H](OC(C)=O)[C@H]5O[C@@H]5O[C@@H](C)[C@H](OC(C)=O)[C@@H](OC(C)=O)[C@H]5OC(C)=O)[C@H](OC(C)=O)[C@H](OC(C)=O)[C@H]4OC(C)=O)cc3)oc2c1 [RHAMNUSTRIOSIDE UNDECAAACETATE] | 86.5% | 88.5% | 89.9% | – | –
16 | CC(=O)Oc1cc(OC(C)=O)c2c(=O)c(O[C@@H]3O[C@H](CO[C@@H]4O[C@@H](C)[C@H](OC(C)=O)[C@@H](OC(C)=O)[C@H]4OC(C)=O)[C@@H](OC(C)=O)[C@H](OC(C)=O)[C@H]3OC(C)=O)c(-c3ccc(OC(C)=O)c(OC(C)=O)c3)oc2c1 [RUTIN DECAACETATE] | 27.3% | 25.9% | 88.7% | 72.4% | –
17 | C[C@@H]1O[C@@H](OC[C@H]2O[C@@H](Oc3c(-c4ccc(O)c(O)c4)oc4cc(O)cc(O)c4c3=O)[C@H](O)[C@@H](O)[C@@H]2O)[C@H](O)[C@H](O)[C@H]1O [RUTIN] | 87% | 93.5% | 91.1% | 75% | Contraction (% of control) (Aorta [4]): 120.6%; Contraction as % of control (Aorta [5]): 103.8%; Contraction as % of control (Aorta [6]): 112.9%

From ChEMBL document CHEMBL1148170, “Antiplatelet effects and vasorelaxing action of some constituents of Formosan plants” (1993)
